Screening results (PubChem)
A selection: hits, their analogues and other compounds. The true share with any hit is near 2.3%.
TRPC4 PAM: allosteric potentiators of mouse TRPC4 channel | B-score at 10 µM | AID 2227 | Q9QUQ5 | HEK293 TRPC4beta/mu-opioid, DAMGO EC20, Fluo-4 Ca2+ flux; hits give high values | hit rate 0.42% among 310,000;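 active means B-score of calcium response area above 5 SD of library B-scores, with initial fluorescence ratio within 5 SD of library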
TRPC6 inh: mouse TRPC6 channel inhibition. B-score at 10 µM. HEK293-TRPC6, membrane potential dye, ACh-evoked depolarization; hits give low values. hit rate 1.1% among 310,000. Q61143. AID 2553;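 active means B-score under library mean minus 3 SD, initial fluorescence not abnormally high, positive integrated signal ratio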;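 further: B-score derived from integrated fluorescence ratio over the kinetic read; more negative B-score means stronger inhibition of depolarization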
TRPC4 inh: blocks the mouse TRPC4 cation channel. hit rate 0.39% among 300,000. HEK293 TRPC4beta/mu-opioid, DAMGO-evoked Fluo4 calcium flux; hits give low values. B-score at 10 µM. Q9QUQ5;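 active means B-score over 3 SD under the library average, no early fluorescence shift, positive overall ratio signal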
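test system = HEK293 cells with stable TRPC4beta plus mu-opioid receptor expression | detection = Fluo4 Ca2+ flux fluorescence | read-out = integrated fluorescence ratio relative to baseline, converted to per-well B score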
TRPC4 act: opens the mouse TRPC4 cation channel. HEK293 TRPC4beta/mu-opioid, Fluo4 calcium fluorescence; hits give high values. AID 2237. Q9QUQ5. B-score at 10 µM. hit rate 0.49% among 310,000;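 active means B-score above 5 SD of library B-scores, and initial fluorescence ratio not above library mean plus 5 SD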;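 further: positive B-score marks a calcium rise read as TRPC4 activation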
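Incubation: 45 min room-temperature Fluo4 loading, 110 s read / System: HEK293 cells stably co-expressing mouse TRPC4beta and mu-opioid receptor / Signal: Fluo4 fluorescence, kinetic / Control set: buffer (low) and maximal DAMGO (high) / Measure: integrated baseline-normalised fluorescence ratio, converted to per-well B score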
TRPC6 activator: activators of mouse TRPC6 channel; Q61143; HEK293-TRPC6 membrane potential dye fluorescence; hits give high values; B-score at 10 µM; hit rate 0.13% among 310,000; AID 2550;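 active means B-score of the integrated fluorescence ratio above library mean plus 3 SD, and starting fluorescence ratio within library mean plus 5 SD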;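 further: higher score means more depolarization so channel activation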
TRPC4 sel inh 2: second selectivity test of TRPC6 inhibitors: effect on mouse TRPC4; HEK293 TRPC4/MOR, membrane potential dye fluorescence; channel activated by saturating DAMGO dose; hit rate 42% among 920; shares compounds with TRPC6 inh; inhibition, % at 10 µM;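 active means compounds whose fluorescence signal differed from control wells by over 3 SD, either direction, in both duplicate plates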
TRPC4 spec: tests whether TRPC6 inhibitors also affect mouse TRPC4. shares compounds with TRPC6 inh. HEK293 TRPC4/mu-opioid, membrane potential fluorescence. activity change, negative = inhibition, % at 10 µM. hit rate 61% among 920. AID 2777;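 active means rise or fall in signal beyond 3 SD of buffer-only wells in both replicate plates, either sign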;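 further: integrated kinetic ratio of fluorescence range over baseline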
HEK293 MPD ctr 2-1: second counter-screen for TRPC6 inhibitors: parental HEK293 cells. AID 2779. hit rate 31% among 920. shares compounds with TRPC6 inh. signal change vs control, % at 10 µM. parental HEK293 membrane potential dye fluorescence; maximal acetylcholine challenge after compound addition;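 active means membrane potential signal moving either way by over 3 SD of the maximum-effect control, in both duplicate plates, meaning non-specific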
HEK293 MPD ctr-1: counter-screen for TRPC6 inhibitors: effect in parental HEK293 cells | shares compounds with TRPC6 inh | parental HEK293 membrane potential dye fluorescence | membrane potential signal change, % at 10 µM | hit rate 60% among 920 | AID 2780;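 active means membrane potential signal shifting up or down by more than 3 SD of buffer-only wells, on both duplicate plates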
HEK293 MPD ctr-2: parental HEK293 nonspecific activity of TRPC6 modulators; AID 488924; membrane potential signal change, % at 10 µM; hit rate 51% among 2,400; shares compounds with TRPC6 inh; membrane potential dye fluorescence;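 active means membrane potential signal moves up or down beyond 5 SD from buffer-only wells, on both duplicate plates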
HEK293 MPD ctr 2-2: parental HEK293 nonspecific activity of TRPC6 modulators, second screen | hit rate 14% among 2,400 | shares compounds with TRPC6 inh | inhibition, % at 10 µM | membrane potential dye fluorescence; after compound, maximal acetylcholine stimulation;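 active means membrane potential signal drops by more than 5 SD from the mean control signal, in both duplicate plates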
TRPC4 ctr mod: tests whether TRPC6 modulators also affect mouse TRPC4; shares compounds with TRPC6 inh; HEK293 TRPC4/mu-opioid, membrane potential fluorescence; percent change from control (negative = decrease, positive = increase), % at 10 µM; hit rate 69% among 2,400; AID 488927;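 active means membrane potential signal moved up or down beyond 5 SD of buffer control wells, in both duplicate plates, actives on both sides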
TRPC4/MOR inh 2: second check of whether TRPC6 modulators also affect mouse TRPC4. shares compounds with TRPC6 inh. HEK293 TRPC4/mu-opioid, membrane potential dye fluorescence; stimulated with maximal-effect DAMGO. inhibition, % at 10 µM. hit rate 55% among 2,400. AID 488928;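 active means drop in membrane potential signal beyond 5 SD of the control wells in both duplicate plates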;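 further: TRPC4 counter screen for TRPC6 hits run under conditions tuned for TRPC6 not TRPC4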
TRPC6 inh conf: mouse TRPC6 inhibitor confirmation | hit rate 43% among 3,300 | HEK293-TRPC6, membrane potential dye, ACh-evoked depolarization | shares compounds with TRPC6 inh | inhibition, % at 10 µM | AID 488960;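 active means fluorescence ratio falls more than 5 SD below the full-stimulation control mean, in both duplicate runs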;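 further: integrated fluorescence ratio of peak minus minimum over baseline after agonist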
TRPC6 act conf: mouse TRPC6 activator confirmation; hit rate 11% among 2,800; activation, % at 10 µM; HEK293-TRPC6 membrane potential dye fluorescence, FDSS; shares compounds with TRPC6 inh;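 active means ratio signal rise beyond 5 SD above unstimulated control wells' mean, seen in both duplicate runs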
Large screens that a line does not name were inactive (follow-up assays come after a bar, where shown).

c1ccc(-c2cnnc(N3CCCCC3)n2)cc1	TRPC6 inh -6.9 | TRPC4 sel inh 2 inactive | TRPC4 spec 0.7% | HEK293 MPD ctr 2-1 inactive | HEK293 MPD ctr-1 inactive | TRPC6 inh conf 72%
COc1cc(Br)cc2cc(C(=O)OC3CCN(C)CC3)c(=O)oc12	TRPC6 inh -12.1 | TRPC4 sel inh 2 72.5% | TRPC4 spec -24.7% | HEK293 MPD ctr 2-1 inactive | HEK293 MPD ctr-1 -472.5% | TRPC6 inh conf inactive | TRPC6 act conf inactive
Cc1ccc(C(=O)N/C(=C\c2cn(C)c3ccccc23)C(=O)OCCN(C)C)cc1	TRPC6 inh -7.5 | TRPC4 sel inh 2 57% | TRPC4 spec -15% | HEK293 MPD ctr 2-1 inactive | HEK293 MPD ctr-1 -280% | TRPC6 inh conf inactive | TRPC6 act conf inactive
Cc1cccc[n+]1CC(=O)N1c2ccccc2Sc2ccccc21	TRPC6 inh -11 | TRPC4 sel inh 2 inactive | TRPC4 spec inactive | HEK293 MPD ctr 2-1 -11.5% | HEK293 MPD ctr-1 inactive | TRPC6 inh conf 93.2% | TRPC6 act conf inactive
O=C1c2cccc3c(N4CCCCC4)ccc(c23)C(=O)N1CCO	TRPC6 activator 12.2 | HEK293 MPD ctr-2 937.0% | HEK293 MPD ctr 2-2 143.5% | TRPC4 ctr mod 218.0% | TRPC4/MOR inh 2 121.5% | TRPC6 inh conf inactive | TRPC6 act conf 180.5%
CC[n+]1c(/C=C(\C)SC)sc2ccccc21	TRPC6 inh -10 | HEK293 MPD ctr-2 -262% | HEK293 MPD ctr 2-2 82% | TRPC4 ctr mod -42% | TRPC4/MOR inh 2 58% | TRPC6 inh conf 56% | TRPC6 act conf inactive
COCC(=O)N1CCC(Oc2ccc(C(=O)N(C)CCCC3CCCC3)cc2)CC1	none
COC(=O)c1cc(CSC(=N)N)ccc1OCCC(C)C	none
Cc1cc(C)nc(/N=C(\N)Nc2ccc(C)c([N+](=O)[O-])c2)n1	TRPC6 inh -5.4 | HEK293 MPD ctr-2 inactive | HEK293 MPD ctr 2-2 inactive | TRPC4 ctr mod -19% | TRPC4/MOR inh 2 36% | TRPC6 inh conf inactive | TRPC6 act conf inactive
Cc1cc(-c2ccc(C)c(S(=O)(=O)NCC3CCN(Cc4ccccc4F)CC3)c2)on1	TRPC6 inh -5.03 | HEK293 MPD ctr-2 inactive | HEK293 MPD ctr 2-2 inactive | TRPC4 ctr mod inactive | TRPC4/MOR inh 2 75.5% | TRPC6 inh conf 36.5% | TRPC6 act conf inactive
CCOc1ccccc1N1CCN(Cc2cn[nH]c2-c2ccc(F)cc2)CC1	none
O=[N+]([O-])c1cccc(NC(=S)Nc2nc(-c3ccc(Cl)cc3Cl)cs2)c1	none
O=C(Nc1ccc(Br)cc1)c1cccc(-n2cnnn2)c1	none
O=C(Cn1[nH]c(=O)c2ccccc2c1=O)OCC(=O)N1CCCc2ccccc21	none
CCOC(=O)C1CCN(C(=O)c2sc3nc(C)nc(N4CCC(C)CC4)c3c2C)CC1	TRPC6 inh -9.04, TRPC6 activator 13.6 | HEK293 MPD ctr-2 197.5% | HEK293 MPD ctr 2-2 inactive | TRPC4 ctr mod 29.5% | TRPC4/MOR inh 2 inactive | TRPC6 inh conf 78.0% | TRPC6 act conf 127.0%
Cc1csc(SCC(=O)NC(=O)NC2CCCC2)n1	none
CC(C)(C)c1ccc(OCCC(=O)Nc2ccc(N3CCOCC3)cc2N2CCOCC2)cc1	none
CC(C)Cc1nnc(NC(=O)c2cc([N+](=O)[O-])ccc2N2CCOCC2)s1	TRPC6 inh -5.2 | HEK293 MPD ctr-2 inactive | HEK293 MPD ctr 2-2 inactive | TRPC4 ctr mod inactive | TRPC4/MOR inh 2 inactive | TRPC6 inh conf inactive | TRPC6 act conf inactive
O=C(Nc1ccc(F)cc1F)c1cc(-c2ccco2)on1	none
COc1ccc(CNC(=O)COC(=O)C2CCN(S(=O)(=O)c3ccccc3C(F)(F)F)CC2)cc1	none
CC(C)Cc1nnc(NC(=O)c2ccc(N3CCCC3=O)cc2)s1	none
COC(=O)c1c(NC(C)=O)sc2c1CCN(Cc1ccccc1)C2	TRPC6 inh -5.5 | HEK293 MPD ctr-2 -196% | HEK293 MPD ctr 2-2 inactive | TRPC4 ctr mod -34% | TRPC4/MOR inh 2 37% | TRPC6 inh conf inactive | TRPC6 act conf inactive
CCCc1ncc(C(O)(c2ccccc2)c2ccc(C)cc2)n1C (stereo not given)	none
CCOC(=O)C1=C(C(F)(F)F)Nc2ncnn2C1c1ccc(OC)cc1OC (stereo not given)	none
CN(C)CCNc1ncnc2c1cnn2-c1ccc(Cl)cc1	TRPC6 inh -5.2 | HEK293 MPD ctr-2 inactive | HEK293 MPD ctr 2-2 inactive | TRPC4 ctr mod inactive | TRPC4/MOR inh 2 31% | TRPC6 inh conf 46% | TRPC6 act conf inactive
COc1ccc(C(CCN2CCCCC2)c2c(OC)cc(OC)c3c(-c4ccccc4)cc(=O)oc23)cc1 (stereo not given)	none
NCCc1nnc(SCc2ccccc2Cl)o1	none
CCOC(=O)c1ccc(NC(=O)CCNS(=O)(=O)c2cc(Br)cnc2N)cc1	TRPC6 inh -6.9 | HEK293 MPD ctr-2 inactive | HEK293 MPD ctr 2-2 inactive | TRPC4 ctr mod -20% | TRPC4/MOR inh 2 inactive | TRPC6 inh conf 79% | TRPC6 act conf inactive
CN(C)CCCN(C(=O)c1ccc(S(=O)(=O)N(C)C)cc1)c1nc2cc3c(cc2s1)OCO3	TRPC6 inh -5 | HEK293 MPD ctr-2 inactive | HEK293 MPD ctr 2-2 inactive | TRPC4 ctr mod -14% | TRPC4/MOR inh 2 55% | TRPC6 inh conf inactive | TRPC6 act conf inactive
CC(C)N1CC2=C(OC(N)=C(C#N)C2c2cccnc2)/C(=C/c2cccnc2)C1 (stereo not given)	TRPC6 inh -4.99 | HEK293 MPD ctr-2 91.0% | HEK293 MPD ctr 2-2 inactive | TRPC4 ctr mod inactive | TRPC4/MOR inh 2 inactive | TRPC6 inh conf inactive | TRPC6 act conf inactive
